Molecules are shown by their SMILES. Calls of active or inactive are those of the source. The calls are words filed in the database; no cut-off is given here.

Assay [1] deals with Bacillus cereus. Briefly: Antimicrobial activity against Bacillus cereus ATCC 8035 measured every 24 hrs for 5 days by two-fold serial dilution method. The assay is classed as functional.
Assay [2] deals with Pseudomonas aeruginosa. Briefly: Bactericidal activity against Pseudomonas aeruginosa ATCC 9027 measured after 4 hrs. The assay is classed as functional. Summed up: (§1)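 Microbicidal (bactericidal/fungicidal) concentration, killing of microbial cells, determined per literature procedures; tests in duplicate, repeated twice.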
In assay [3] the test system is Staphylococcus aureus. Put plainly: Bactericidal activity against Staphylococcus aureus 209p measured after 4 hrs. It counts as functional. The essentials: as §1
Assay [4] has as its system Bacillus cereus. Briefly: Bactericidal activity against Bacillus cereus ATCC 8035 measured after 4 hrs. It counts as functional. Conditions: ATCC 8035, 4 h. The essentials: as §1
Assay [5] concerns Trichophyton mentagrophytes. Put plainly: Antimicrobial activity against Trichophyton mentagrophytes var. gypseum 1773 measured after 14 days by two-fold serial dilution method. It counts as functional.
The test system of assay [6] is Candida albicans. Briefly: Bactericidal activity against Candida albicans 855-653 measured after 4 hrs. It counts as functional. The essentials: as §1
For assay [7], the system named is Staphylococcus aureus. Briefly: Antimicrobial activity against Staphylococcus aureus 209p measured every 24 hrs for 5 days by two-fold serial dilution method. The assay is classed as functional.
Assay [8] relates to Candida albicans. Briefly: Antimicrobial activity against Candida albicans 855-653 measured after 14 days by two-fold serial dilution method. The assay is classed as functional.
Assay [9] relates to Escherichia coli. Put plainly: Bactericidal activity against Escherichia coli CDC F-50 measured after 4 hrs. It counts as functional. Summed up: as §1
Assay [10] concerns Trichophyton mentagrophytes var. granulosum. Put plainly: Bactericidal activity against Trichophyton mentagrophytes var. granulosum 1773 measured after 4 hrs. It counts as functional. Summed up:
as §1

Assay [11] deals with Pseudomonas aeruginosa. Briefly: Antimicrobial activity against Pseudomonas aeruginosa ATCC 9027 measured every 24 hrs for 5 days by two-fold serial dilution method. It counts as functional.
The subject of assay [12] is Escherichia coli. Put plainly: Antimicrobial activity against Escherichia coli CDC F-50 measured every 24 hrs for 5 days by two-fold serial dilution method. It counts as functional.
Assay [13] has as its system Aspergillus niger. Put plainly: Antimicrobial activity against Aspergillus niger BKMF-1119 measured after 14 days by two-fold serial dilution method. The assay is classed as functional, organism-based.
The subject of assay [14] is Aspergillus niger. Put plainly: Bactericidal activity against Aspergillus niger BKMF-1119 measured after 4 hrs. The assay is classed as functional, organism-based. The essentials:
as §1

In general, MIC refers to the lowest concentration that inhibits growth of the organism. Turning to `CCOP(=O)(OCC)C(NCCC[N+](C)(C)Cc1ccccc1)c1cc(C(C)(C)C)c(O)c(C(C)(C)C)c1` (centres undefined), the MIC turned out to be 24.8 µM against Bacillus cereus [1]; 199 µM in the assay with Staphylococcus aureus [3]; 24.8 µM in the assay with Bacillus cereus [4]; 199 µM against Candida albicans [6] (855-653, 4 h); 99.5 µM in the assay on Staphylococcus aureus [7]; 199 µM in the assay with Candida albicans [8] (855-653, 336 h). Moreover, the MIC result (in the assay on Pseudomonas aeruginosa [2]; in [5]; in the assay with Escherichia coli [9]; in assay [10]; in the assay on Pseudomonas aeruginosa [11]; with Escherichia coli [12]) was “inactive” throughout. The MIC entry with Aspergillus niger [13] and with Aspergillus niger [14] was “inactive” each time.

For the compound `CC[N+](C)(C)CCNC(c1cc(C(C)(C)C)c(O)c(C(C)(C)C)c1)P(=O)(OC(C)C)OC(C)C` (centres undefined), the MIC with Bacillus cereus [1] stood at 216 µM; against Staphylococcus aureus [3], 108 µM; in the assay on Bacillus cereus [4], 216 µM; in the assay with Staphylococcus aureus [7], 108 µM; in the assay with Candida albicans [8] (855-653, 336 h), 432 µM. The MIC entry (in the assay with Pseudomonas aeruginosa [2]; in assay [5]; in the assay on Candida albicans [6]; in the assay on Escherichia coli [9]; in assay [10]; in the assay with Pseudomonas aeruginosa [11]) was “inactive” throughout. The MIC result in the assay with Escherichia coli [12], in the assay with Aspergillus niger [13] and with Aspergillus niger [14] was “inactive” each time.

Regarding `CCCCCCCCCCCC[N+](C)(C)CCCNC(c1cc(C(C)(C)C)c(O)c(C(C)(C)C)c1)P(=O)(OCC)OCC` (centres undefined), the MIC against Bacillus cereus [1] amounted to 177 µM; in the assay on Staphylococcus aureus [3], 22 µM; in the assay on Bacillus cereus [4] it was 177 µM; with Candida albicans [6] (855-653, 4 h) it was 44.3 µM; against Staphylococcus aureus [7], 22 µM; in the assay on Candida albicans [8] (855-653, 336 h) it was 44.3 µM. In addition, the MIC entry (with Pseudomonas aeruginosa [2]; in assay [5]; with Escherichia coli [9]; in [10]; in the assay with Pseudomonas aeruginosa [11]; in the assay with Escherichia coli [12]) was “inactive” each time. Further, the MIC result in the assay on Aspergillus niger [13] and with Aspergillus niger [14] was “inactive” in each case.

For the compound `CCCCCCCC[N+](C)(C)CCNC(=O)CCc1cc(C(C)(C)C)c(O)c(C(C)(C)C)c1`, the MIC was determined as 58 µM against Bacillus cereus [1]; 29 µM against Staphylococcus aureus [3]; 58 µM in the assay with Bacillus cereus [4]; 29 µM against Candida albicans [6] (855-653, 4 h); 29 µM in the assay with Staphylococcus aureus [7]; 29 µM in the assay with Candida albicans [8] (855-653, 336 h). In addition, the MIC entry (in the assay with Pseudomonas aeruginosa [2]; in assay [5]; with Escherichia coli [9]; in [10]; with Pseudomonas aeruginosa [11]; in the assay with Escherichia coli [12]) was “inactive” throughout. For the same compound, the MIC entry with Aspergillus niger [13] and in the assay on Aspergillus niger [14] was “inactive” throughout.

With `CCCCCCCCCC[N+](C)(C)CCNC(=O)CCc1cc(C(C)(C)C)c(O)c(C(C)(C)C)c1`, the MIC with Bacillus cereus [1] amounted to 6.8 µM; in the assay with Pseudomonas aeruginosa [2] (ATCC 9027, 4 h), 55 µM; against Staphylococcus aureus [3], 1.6 µM; against Bacillus cereus [4], 55 µM; against Candida albicans [6] (855-653, 4 h), 6.9 µM; against Staphylococcus aureus [7], 1.6 µM. Also, the MIC was found to be 3.3 µM in the assay on Candida albicans [8] (855-653, 336 h); 55 µM with Escherichia coli [9] (CDC F-50, 4 h); 27.4 µM with Pseudomonas aeruginosa [11]; 27.4 µM in the assay on Escherichia coli [12]. Moreover, the MIC entry (in [5]; in [10]; in the assay on Aspergillus niger [13]; in the assay on Aspergillus niger [14]) was “inactive” each time.

With `CC(C)OP(=O)(OC(C)C)C(NCCC[N+](C)(C)Cc1ccccc1)c1cc(C(C)(C)C)c(O)c(C(C)(C)C)c1` (centres undefined), the minimal inhibitory concentration (MIC) against Bacillus cereus [1], against Staphylococcus aureus [3], against Bacillus cereus [4] and in the assay with Staphylococcus aureus [7] was 95.3 µM throughout. For the same compound, the MIC result (in the assay with Pseudomonas aeruginosa [2]; in assay [5]; with Candida albicans [6]; in the assay on Candida albicans [8]; with Escherichia coli [9]; in assay [10]) was “inactive” each time. For the same compound, the MIC result in the assay with Pseudomonas aeruginosa [11], in the assay with Escherichia coli [12], with Aspergillus niger [13] and with Aspergillus niger [14] was “inactive” in each case.

The values are drawn from ChEMBL document CHEMBL4368886, “Design, synthesis, and biological activity of novel ammonium salts containing sterically hindered phenolic fragment and phosphoryl group” (Medchemcomm, 2018).
